Assay results as given in ChEMBL document CHEMBL1137618, “Synthesis and structure-activity relationship studies of 3,6-diazabicyclo[3.2.0]heptanes as novel alpha4beta2 nicotinic acetylcholine receptor selective agonists” (J Med Chem, 2007).

How the values were obtained:
[1] = Displacement of [3H]cytisine from neuronal nicotinic acetylcholine receptor in rat brain membrane; assay type: cell membranes
[2] = molecular target: T1, Neuronal acetylcholine receptor; alpha3/beta4 (Homo sapiens, UniProt P30926+P32297); test: Agonist activity at recombinant human alpha-3-beta-4 nAChR expressed in HEK293 cells assessed as induction of calcium influx by FLIPR assay; assay type: functional, cell-based
T1 sequence (P30926 whole entry): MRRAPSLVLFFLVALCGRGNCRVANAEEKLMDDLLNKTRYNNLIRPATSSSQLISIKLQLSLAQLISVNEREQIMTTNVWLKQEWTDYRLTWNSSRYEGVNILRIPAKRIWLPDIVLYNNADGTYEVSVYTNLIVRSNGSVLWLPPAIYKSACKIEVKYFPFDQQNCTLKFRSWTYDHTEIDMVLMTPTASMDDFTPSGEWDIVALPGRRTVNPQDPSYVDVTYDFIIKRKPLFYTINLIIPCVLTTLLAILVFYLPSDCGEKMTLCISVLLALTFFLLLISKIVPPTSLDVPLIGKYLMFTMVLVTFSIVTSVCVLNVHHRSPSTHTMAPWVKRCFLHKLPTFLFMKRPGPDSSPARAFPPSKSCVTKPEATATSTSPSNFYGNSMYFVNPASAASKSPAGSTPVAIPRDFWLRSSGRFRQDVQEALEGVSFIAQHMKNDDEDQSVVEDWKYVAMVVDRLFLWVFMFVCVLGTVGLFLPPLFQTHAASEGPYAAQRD
T1 sequence (P32297 whole entry): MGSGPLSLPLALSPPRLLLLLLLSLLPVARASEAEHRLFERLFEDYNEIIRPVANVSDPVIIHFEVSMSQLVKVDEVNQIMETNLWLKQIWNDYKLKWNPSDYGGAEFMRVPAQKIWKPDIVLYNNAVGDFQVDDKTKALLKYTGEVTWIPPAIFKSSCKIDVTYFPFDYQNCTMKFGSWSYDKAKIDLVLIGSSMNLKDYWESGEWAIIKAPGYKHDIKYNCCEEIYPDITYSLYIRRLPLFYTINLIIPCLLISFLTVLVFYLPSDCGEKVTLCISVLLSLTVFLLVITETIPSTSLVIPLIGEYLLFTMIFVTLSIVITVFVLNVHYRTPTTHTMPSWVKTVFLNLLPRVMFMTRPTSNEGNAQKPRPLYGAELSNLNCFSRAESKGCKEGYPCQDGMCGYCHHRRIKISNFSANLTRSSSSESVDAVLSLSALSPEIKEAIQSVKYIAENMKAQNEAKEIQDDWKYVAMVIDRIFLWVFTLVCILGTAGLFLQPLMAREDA

[3] = molecular target: T2, Neuronal acetylcholine receptor; alpha4/beta2 (Homo sapiens, UniProt P17787+P43681); test: Agonist activity at recombinant human alpha-4-beta-2 nAChR expressed in HEK293 cells assessed as induction of calcium influx by FLIPR assay relative to nicotine; assay type: functional, cell-based
T2 sequence (P17787 whole entry): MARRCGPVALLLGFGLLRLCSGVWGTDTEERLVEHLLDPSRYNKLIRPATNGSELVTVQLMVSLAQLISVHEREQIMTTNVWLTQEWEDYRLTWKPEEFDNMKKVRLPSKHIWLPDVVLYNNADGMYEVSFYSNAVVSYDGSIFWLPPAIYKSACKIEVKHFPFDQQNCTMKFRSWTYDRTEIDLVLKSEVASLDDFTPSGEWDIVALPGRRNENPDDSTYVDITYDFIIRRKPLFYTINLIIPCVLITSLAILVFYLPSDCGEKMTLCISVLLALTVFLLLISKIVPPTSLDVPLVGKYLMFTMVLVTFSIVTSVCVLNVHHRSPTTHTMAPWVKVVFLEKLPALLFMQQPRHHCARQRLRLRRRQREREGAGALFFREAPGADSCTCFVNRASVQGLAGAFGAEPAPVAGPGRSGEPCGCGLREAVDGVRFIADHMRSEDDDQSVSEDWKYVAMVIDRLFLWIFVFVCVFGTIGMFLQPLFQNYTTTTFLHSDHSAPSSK
T2 sequence (P43681 whole entry): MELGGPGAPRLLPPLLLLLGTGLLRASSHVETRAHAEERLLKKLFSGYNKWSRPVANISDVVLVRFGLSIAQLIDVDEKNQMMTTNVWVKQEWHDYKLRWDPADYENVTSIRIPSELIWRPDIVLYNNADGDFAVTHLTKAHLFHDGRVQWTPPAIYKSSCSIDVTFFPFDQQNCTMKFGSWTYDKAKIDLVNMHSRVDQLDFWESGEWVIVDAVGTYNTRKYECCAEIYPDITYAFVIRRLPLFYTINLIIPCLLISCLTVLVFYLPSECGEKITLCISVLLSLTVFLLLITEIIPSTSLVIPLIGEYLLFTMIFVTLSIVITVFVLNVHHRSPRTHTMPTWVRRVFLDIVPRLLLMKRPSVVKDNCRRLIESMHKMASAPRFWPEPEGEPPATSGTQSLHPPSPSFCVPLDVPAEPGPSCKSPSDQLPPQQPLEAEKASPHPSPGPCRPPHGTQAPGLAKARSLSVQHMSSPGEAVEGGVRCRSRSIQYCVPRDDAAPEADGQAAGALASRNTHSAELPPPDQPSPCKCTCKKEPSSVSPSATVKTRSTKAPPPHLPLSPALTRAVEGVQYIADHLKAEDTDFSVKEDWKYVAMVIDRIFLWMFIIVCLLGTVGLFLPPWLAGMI
Summary of the method: (§1)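 HEK-293 lines stably expressing human α4β2 or α3β4 nAChR, grown 24-48 h at 37 °C on poly-D-lysine in DMEM/10% FBS. Loaded with 2-4 µM Fluo-4 AM for ~0.75-1 h at room temperature in the dark, in NMDG Ringer pH 7.4. Serial log dilutions added, then peak calcium fluorescence read on FLIPR after buffer-blank subtraction.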

[4] = molecular target: T1, Neuronal acetylcholine receptor; alpha3/beta4; test: Agonist activity at recombinant human alpha3beta4 nAChR expressed in HEK293 cells assessed as induction of calcium influx by FLIPR assay relative to nicotine; assay type: functional, cell-based; summary of the method: as §1
[5] = molecular target: T2, Neuronal acetylcholine receptor; alpha4/beta2; test: Agonist activity at recombinant human alpha-4-beta-2 nAChR expressed in HEK293 cells assessed as induction of calcium influx by FLIPR assay; assay type: functional, cell-based

In the case of Cc1cc(N2C[C@@H]3CNC[C@@H]32)cnc1Cl, the Ki [1] is reported as 0.2 nM, the “Log Ki” value [1] is reported as -9.7 and the EC50 ([2]; read-out: EC50) is reported as 2.2 µM. For the same compound, the Activity [3] was 134%, the Activity [4] was 89% and the EC50 ([5]; read-out: EC50) was 0.6 µM.
In the case of Cc1cc(N2C[C@H]3CN[C@H]3C2)cnc1Cl, the Ki [1] is reported as 0.04 nM, the “Log Ki” value [1] is reported as -10.4 and the EC50 ([2]; read-out: EC50) is reported as 0.2 µM. For the same compound, the EC50 ([2]; read-out: Log EC50 (converted)) was 0.178 µM, the Activity [3] was 228% and the Activity [4] was 119%. For the same compound, the EC50 ([5]; read-out: EC50) was 0.7 µM and the EC50 ([5]; read-out: Log EC50 (converted)) was 0.0724 µM.
For Cc1cc(N2C[C@@H]3CN[C@@H]3C2)cnc1C, the Ki [1] was 2.2 nM, the “Log Ki” value [1] was -8.65 and the EC50 ([2]; read-out: EC50) was 3.3 µM. The Activity [3] was 76%, the Activity [4] was 85% and the EC50 ([5]; read-out: EC50) was 1.2 µM.
With Clc1cncc(N2C[C@H]3CNC[C@H]32)c1 the Ki [1] was 3 nM, the “Log Ki” value [1] was -8.53 and the EC50 ([2]; read-out: EC50) was 23 µM. It also gave an Activity [3] of 88%, an Activity [4] of 81% and an EC50 ([5]; read-out: EC50) of 8.1 µM. For the same compound, the EC50 ([5]; read-out: Log EC50 (converted)) was 7.24 µM.
With COc1cc(N2C[C@H]3CNC[C@H]32)cnc1Br the Ki [1] was 0.2 nM, the “Log Ki” value [1] was -9.68 and the EC50 ([2]; read-out: EC50) was 1.8 µM. For the same compound, the Activity [3] was 118%, the Activity [4] was 94% and the EC50 ([5]; read-out: EC50) was 0.9 µM.
In the case of COc1cncc(N2C[C@@H]3CN[C@@H]3C2)c1, the Ki [1] is reported as 3 nM, the “Log Ki” value [1] is reported as -8.52 and the EC50 ([2]; read-out: EC50) is reported as 48.1 µM. For the same compound, the EC50 ([2]; read-out: Log EC50 (converted)) was 46.8 µM, the Activity [3] was 55% and the Activity [4] was 44%. It also gave an EC50 ([5]; read-out: EC50) of 15.8 µM and an EC50 ([5]; read-out: Log EC50 (converted)) of 13.2 µM.
With N#Cc1cncc(N2C[C@H]3CN[C@H]3C2)c1 the Ki [1] was 0.1 nM, the “Log Ki” value [1] was -9.92 and the EC50 ([2]; read-out: EC50) was 0.3 µM. It also gave an Activity [3] of 123%, an Activity [4] of 102% and an EC50 ([5]; read-out: EC50) of 0.6 µM. The EC50 ([5]; read-out: Log EC50 (converted)) was 0.417 µM.
With N#Cc1cncc(N2C[C@@H]3CNC[C@@H]32)c1 the Ki [1] was 0.9 nM, the “Log Ki” value [1] was -9.07 and the EC50 ([2]; read-out: EC50) was 13.7 µM. It also gave an EC50 ([2]; read-out: Log EC50 (converted)) of 12.3 µM, an Activity [3] of 34% and an Activity [4] of 47%. The EC50 ([5]; read-out: EC50) was 11.4 µM and the EC50 ([5]; read-out: Log EC50 (converted)) was 9.12 µM.
For Brc1cncc(N2C[C@@H]3CN[C@@H]3C2)c1, the Ki [1] was 1.4 nM, the “Log Ki” value [1] was -8.84 and the EC50 ([2]; read-out: EC50) was 9.1 µM. It also gave an Activity [3] of 53%, an Activity [4] of 68% and an EC50 ([5]; read-out: EC50) of 6.5 µM. The EC50 ([5]; read-out: Log EC50 (converted)) was 6.17 µM.
For C#Cc1cncc(N2C[C@@H]3CNC[C@@H]32)c1, the Ki [1] was 0.6 nM, the “Log Ki” value [1] was -9.21 and the EC50 ([2]; read-out: EC50) was 33.2 µM. For the same compound, the EC50 ([2]; read-out: Log EC50 (converted)) was 13.2 µM, the Activity [3] was 45% and the Activity [4] was 33%. It also gave an EC50 ([5]; read-out: EC50) of 20.4 µM and an EC50 ([5]; read-out: Log EC50 (converted)) of 13.5 µM.
With COc1cncc(N2C[C@@H]3CNC[C@@H]32)c1 the Ki [1] was 7.2 nM, the “Log Ki” value [1] was -8.14 and the EC50 ([2]; read-out: EC50) was 31.2 µM. For the same compound, the Activity [3] was 43%, the Activity [4] was 64% and the EC50 ([5]; read-out: EC50) was 24.7 µM. It also gave an EC50 ([5]; read-out: Log EC50 (converted)) of 22.9 µM.
With Cc1ncc(N2C[C@H]3CNC[C@H]32)cc1C#N the Ki [1] was 1.1 nM, the “Log Ki” value [1] was -8.95 and the EC50 ([2]; read-out: EC50) was 2.1 µM. The Activity [3] was 128%, the Activity [4] was 96% and the EC50 ([5]; read-out: EC50) was 3.9 µM. For the same compound, the EC50 ([5]; read-out: Log EC50 (converted)) was 3.8 µM.
With N#Cc1cncc(N2C[C@@H]3CN[C@@H]3C2)c1 the Ki [1] was 1.7 nM, the “Log Ki” value [1] was -8.77 and the EC50 ([2]; read-out: EC50) was 7.1 µM. For the same compound, the Activity [3] was 102%, the Activity [4] was 84% and the EC50 ([5]; read-out: EC50) was 14.6 µM. For the same compound, the EC50 ([5]; read-out: Log EC50 (converted)) was 13.2 µM.
With Clc1cncc(N2C[C@@H]3CN[C@@H]3C2)c1 the Ki [1] was 1.9 nM, the “Log Ki” value [1] was -8.72 and the EC50 ([2]; read-out: EC50) was 25.3 µM. It also gave an Activity [3] of 66%, an Activity [4] of 57% and an EC50 ([5]; read-out: EC50) of 11.4 µM. It also gave an EC50 ([5]; read-out: Log EC50 (converted)) of 9.33 µM.
